Test results reported in ChEMBL document CHEMBL5705904 (N Engl J Med, 2016).

Columns and labels:
[1] = Terminal elimination half life in human at 100 mg, po administered for 8 days by LC-MS/MS analysis; format: ADME, organism-based; settings: in vivo, time 8 day, read-out: LambdaZ (converted)
[2] = Apparent oral clearance in human at 100 mg, po BID administered for 8 days by LC-MS/MS analysis; format: ADME, organism-based; settings: in vivo, time 8 day
Summary of the method: (§1)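 Steady-state plasma sampling on cycle 1 day 8 in patients, predose and 0.25, 0.5, 0.75, 1, 2, 4 and 6 h post-dose, into lithium heparin. Plasma was stored at -80°C. Drug was quantified by validated LC-MS/MS against a stable labeled internal standard, using only values at or above LLOQ and nominal sampling times.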

[3] = target: Tyrosine-protein kinase Lck (Homo sapiens, UniProt P06239); assay: Inhibition of recombinant LCK (unknown origin) preincubated for 1 hr […] by Z-Lyte assay
Summary of the method: (§2)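 Recombinant kinase activity was measured by Z'-LYTE with ATP at each enzyme's Km. Inhibitor came from a 10 mM DMSO stock and was tested at 10 concentrations. Compound was preincubated with kinase for 1 h before ATP addition started the reaction, for about 2 h total compound-kinase exposure. IC50 is from 2–3 independent experiments.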

[4] = AUC(0 to 12 hrs) in human at 400 mg, po administered for 8 days by LC-MS/MS analysis; format: ADME, organism-based; settings: in vivo, time 8 day; summary of the method: as §1
[5] = target: Tyrosine-protein kinase Fyn (Homo sapiens, UniProt P06241); assay: Inhibition of recombinant FYN (unknown origin) preincubated for 1 hr […] by Z-Lyte assay; summary of the method: as §2
[6] = AUC(0 to 6 hrs) in human at 400 mg, po administered for 8 days by LC-MS/MS analysis; format: ADME, organism-based; settings: in vivo, time 8 day; summary of the method: as §1
[7] = target: Tyrosine-protein kinase Yes (Homo sapiens, UniProt P07947); assay: Inhibition of recombinant YES1 (unknown origin) […] by Z-Lyte assay
Summary of the method: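 Recombinant YES1 run in a Z'-LYTE assay. Compound preincubated with kinase for 1 h before ATP was added to start the reaction. IC50 derived from independent experiments run head-to-head with the comparator.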

[8] = Terminal elimination half life in human at 250 mg, po administered for 8 days by LC-MS/MS analysis; format: ADME, organism-based; settings: in vivo, time 8 day, read-out: LambdaZ (converted)
[9] = AUC(0 to infinity) in human at 175 mg, po administered for 8 days by LC-MS/MS analysis; format: ADME, organism-based; settings: in vivo, time 8 day; summary of the method: as §1
[10] = Drug exposure in human administered for 6 hrs by LC-MS/MS analysis; format: ADME; settings: po, dose 100-400 mg
[11] = Apparent volume of distribution during terminal phase in human at 250 mg, po administered for 8 days by LC-MS/MS analysis; format: ADME, organism-based; settings: in vivo, time 8 day, read-out: Vz/F; summary of the method: as §1
[12] = Cmax in human at 100 mg, po BID administered for 8 days by LC-MS/MS analysis; format: ADME, organism-based; settings: in vivo, time 8 day; summary of the method: as §1
[13] = Apparent oral clearance in human at 100 mg, po administered for 8 days by LC-MS/MS analysis; format: ADME, organism-based; settings: in vivo, time 8 day; summary of the method: as §1
[14] = Apparent volume of distribution during terminal phase in human at 100 mg, po BID administered for 8 days by LC-MS/MS analysis; format: ADME, organism-based; settings: in vivo, time 8 day, read-out: Vz/F; summary of the method: as §1
[15] = Half life in human at 175 mg, po administered for 8 days by LC-MS/MS analysis; format: ADME, organism-based; settings: in vivo, time 8 day; summary of the method: as §1
[16] = Terminal elimination half life in human at 400 mg, po administered for 8 days by LC-MS/MS analysis; format: ADME, organism-based; settings: in vivo, time 8 day, read-out: LambdaZ (converted)
[17] = Tmax in human at 100 mg, po BID administered for 8 days by LC-MS/MS analysis; format: ADME, organism-based; settings: in vivo, time 8 day
Summary of the method: (§3)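 Patient plasma sampled on cycle 1 day 8 at predose and 0.25, 0.5, 0.75, 1, 2, 4 and 6 h post-dose, in lithium heparin. […] Tmax read directly from each individual's data; summarized descriptively.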

[18] = AUC(0 to infinity) in human at 250 mg, po administered for 8 days by LC-MS/MS analysis; format: ADME, organism-based; settings: in vivo, time 8 day; summary of the method: as §1
[19] = AUC(0 to 12 hrs) in human at 100 mg, po BID administered for 8 days by LC-MS/MS analysis; format: ADME, organism-based; settings: in vivo, time 8 day; summary of the method: as §1
[20] = Cmax in human at 400 mg, po administered for 8 days by LC-MS/MS analysis; format: ADME, organism-based; settings: in vivo, time 8 day; summary of the method: as §1
[21] = Tmax in human at 175 mg, po administered for 8 days by LC-MS/MS analysis; format: ADME, organism-based; settings: in vivo, time 8 day; summary of the method: as §3
[22] = AUC(0 to 12 hrs) in human at 175 mg, po administered for 8 days by LC-MS/MS analysis; format: ADME, organism-based; settings: in vivo, time 8 day; summary of the method: as §1
[23] = Terminal elimination half life in human at 175 mg, po administered for 8 days by LC-MS/MS analysis; format: ADME, organism-based; settings: in vivo, time 8 day, read-out: LambdaZ (converted)
[24] = Half life in human at 100 mg, po BID administered for 8 days by LC-MS/MS analysis; format: ADME, organism-based; settings: in vivo, time 8 day; summary of the method: as §1
[25] = Apparent volume of distribution during terminal phase in human at 400 mg, po administered for 8 days by LC-MS/MS analysis; format: ADME, organism-based; settings: in vivo, time 8 day, read-out: Vz/F; summary of the method: as §1
[26] = Apparent volume of distribution during terminal phase in human at 100 mg, po administered for 8 days by LC-MS/MS analysis; format: ADME, organism-based; settings: in vivo, time 8 day, read-out: Vz/F; summary of the method: as §1
[27] = AUC(0 to 12 hrs) in human at 100 mg, po administered for 8 days by LC-MS/MS analysis; format: ADME, organism-based; settings: in vivo, time 8 day; summary of the method: as §1
[28] = Apparent volume of distribution during terminal phase in human at 175 mg, po administered for 8 days by LC-MS/MS analysis; format: ADME, organism-based; settings: in vivo, time 8 day, read-out: Vz/F; summary of the method: as §1
[29] = AUC(0 to infinity) in human at 400 mg, po administered for 8 days by LC-MS/MS analysis; format: ADME, organism-based; settings: in vivo, time 8 day; summary of the method: as §1
[30] = target: Tyrosine-protein kinase Lyn (Homo sapiens, UniProt P07948); assay: Inhibition of recombinant LYN (unknown origin) preincubated for 1 hr in presence of ATP by Z-Lyte assay; summary of the method: as §2
[31] = Cmax in human at 250 mg, po administered for 8 days by LC-MS/MS analysis; format: ADME, organism-based; settings: in vivo, time 8 day; summary of the method: as §1

Chain of Tyrosine-protein kinase Lyn (P07948 whole entry): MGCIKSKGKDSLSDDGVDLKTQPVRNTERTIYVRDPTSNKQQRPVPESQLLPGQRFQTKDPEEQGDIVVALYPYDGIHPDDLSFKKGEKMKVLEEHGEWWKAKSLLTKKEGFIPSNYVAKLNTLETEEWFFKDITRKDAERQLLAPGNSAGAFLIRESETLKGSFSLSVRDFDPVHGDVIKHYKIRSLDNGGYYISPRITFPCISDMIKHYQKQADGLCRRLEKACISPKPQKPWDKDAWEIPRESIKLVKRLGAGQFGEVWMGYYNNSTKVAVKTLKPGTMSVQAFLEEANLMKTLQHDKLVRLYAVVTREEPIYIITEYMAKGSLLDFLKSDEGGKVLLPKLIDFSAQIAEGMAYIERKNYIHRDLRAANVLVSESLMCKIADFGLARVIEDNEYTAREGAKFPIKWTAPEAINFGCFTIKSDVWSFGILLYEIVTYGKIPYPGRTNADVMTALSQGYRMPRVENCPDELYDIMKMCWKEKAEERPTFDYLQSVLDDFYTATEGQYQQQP
Chain of Tyrosine-protein kinase Fyn (P06241 whole entry): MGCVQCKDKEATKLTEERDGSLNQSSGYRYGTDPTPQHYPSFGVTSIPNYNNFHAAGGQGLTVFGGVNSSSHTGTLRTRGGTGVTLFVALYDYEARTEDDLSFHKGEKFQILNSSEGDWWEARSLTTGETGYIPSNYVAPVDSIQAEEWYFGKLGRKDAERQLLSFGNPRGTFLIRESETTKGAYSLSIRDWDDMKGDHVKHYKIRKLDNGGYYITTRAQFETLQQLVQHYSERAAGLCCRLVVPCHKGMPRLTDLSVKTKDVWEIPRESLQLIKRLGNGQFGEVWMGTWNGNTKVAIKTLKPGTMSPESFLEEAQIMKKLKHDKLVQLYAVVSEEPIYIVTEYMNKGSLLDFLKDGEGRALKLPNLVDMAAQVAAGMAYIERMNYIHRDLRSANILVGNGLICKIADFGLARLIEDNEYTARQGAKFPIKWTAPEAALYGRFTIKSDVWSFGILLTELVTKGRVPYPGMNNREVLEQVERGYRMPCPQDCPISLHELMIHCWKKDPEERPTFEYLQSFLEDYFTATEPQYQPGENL
Chain of Tyrosine-protein kinase Yes (P07947 whole entry): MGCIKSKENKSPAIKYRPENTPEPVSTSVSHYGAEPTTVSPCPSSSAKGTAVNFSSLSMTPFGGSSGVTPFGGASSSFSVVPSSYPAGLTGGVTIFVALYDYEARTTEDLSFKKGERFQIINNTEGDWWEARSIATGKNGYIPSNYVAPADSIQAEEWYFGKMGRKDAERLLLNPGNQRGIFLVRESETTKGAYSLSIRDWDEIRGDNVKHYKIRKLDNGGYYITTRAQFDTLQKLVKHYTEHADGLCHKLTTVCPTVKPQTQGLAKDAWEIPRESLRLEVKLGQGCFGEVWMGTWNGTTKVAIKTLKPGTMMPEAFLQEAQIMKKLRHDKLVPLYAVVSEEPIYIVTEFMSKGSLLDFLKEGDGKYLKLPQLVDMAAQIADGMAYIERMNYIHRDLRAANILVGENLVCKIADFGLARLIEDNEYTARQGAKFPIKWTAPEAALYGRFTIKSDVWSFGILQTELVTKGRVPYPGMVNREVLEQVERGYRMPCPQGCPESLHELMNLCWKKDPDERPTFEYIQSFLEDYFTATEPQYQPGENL
Chain of Tyrosine-protein kinase Lck (P06239 whole entry): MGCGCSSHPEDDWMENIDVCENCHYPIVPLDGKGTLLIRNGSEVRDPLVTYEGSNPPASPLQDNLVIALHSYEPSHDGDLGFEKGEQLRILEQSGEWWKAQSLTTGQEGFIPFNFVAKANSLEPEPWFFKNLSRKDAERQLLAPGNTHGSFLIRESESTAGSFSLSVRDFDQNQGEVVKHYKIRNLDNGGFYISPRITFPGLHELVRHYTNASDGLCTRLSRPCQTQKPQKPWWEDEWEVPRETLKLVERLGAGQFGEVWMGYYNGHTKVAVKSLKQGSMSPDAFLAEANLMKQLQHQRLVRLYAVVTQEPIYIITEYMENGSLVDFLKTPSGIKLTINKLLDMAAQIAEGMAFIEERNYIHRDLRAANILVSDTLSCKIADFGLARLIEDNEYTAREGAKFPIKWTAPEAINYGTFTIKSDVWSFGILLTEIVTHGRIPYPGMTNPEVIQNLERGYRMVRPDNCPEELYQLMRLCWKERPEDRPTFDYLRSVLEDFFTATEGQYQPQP

CC#CC(=O)N1CCC[C@H]1c1nc(-c2ccc(C(=O)Nc3ccccn3)cc2)c2c(N)nccn12 [ACALABRUTINIB]
k el at 192 h [1]: 0.00017 s⁻¹ | CL/F [2]: 2750 mL/min | IC50 [3]: > 1000 nM | AUC at 192 h [4]: 1850 ng·h/mL | IC50 [5]: > 1000 nM | AUC at 192 h [6]: 1730 ng·h/mL | IC50 [7]: > 1000 nM | k el at 192 h [8]: 0.000206 s⁻¹ | AUC(0-inf) [9]: 1160 ng·h/mL | Drug uptake [10]: Dose-Dependent Effect | Vd/F [11]: 179 L | Cmax [12]: 827 ng/mL | CL/F [13]: 3000 mL/min | Vd/F [14]: 361 L | half-life [15]: 1.02 h | k el at 192 h [16]: 0.000161 s⁻¹ | Tmax [17]: 1 h | AUC(0-inf) [18]: 2310 ng·h/mL | AUC at 192 h [19]: 926 ng·h/mL | Cmax [20]: 902 ng/mL | Tmax [21]: 0.64 h | AUC at 192 h [22]: 1160 ng·h/mL | k el at 192 h [23]: 0.000194 s⁻¹ | half-life [24]: 1.13 h | Vd/F [25]: 677 L | Vd/F [26]: 308 L | AUC at 192 h [27]: 602 ng·h/mL | Vd/F [28]: 317 L | AUC(0-inf) [29]: 1870 ng·h/mL | IC50 [30]: > 1000 nM | Cmax [31]: 1350 ng/mL
